Assay results as given in ChEMBL document CHEMBL1158703, “Psychopharmacological profile of the alkaloid psychollatine as a 5HT2A/C serotonin modulator” (2005).
Activity calls are given as the source filed them.

Experiments:
[1] = test system: Mus musculus; assay: Effect on locomotory activity in CF1 mouse assessed as change in spontaneous activity at 3 to 30 mg/kg; format: functional, organism-based
Method in brief: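 Mice were habituated singly for 10 min in photocell activity cages and then dosed i.p. Diazepam was given in 10% propylene glycol. After 30 min, crossings were recorded for 15 min. n = 10–16, ANOVA then SNK.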

[2] = test system: Mus musculus; assay: Anxiolytic activity against CF1 mouse assessed as increase in time spent in light compartment at 7.5 mg/kg for 5 mins; format: functional, organism-based; set-up: dose 7.5 mg/kg
Method in brief: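 Light/dark box with a black, room-lit small compartment and a white large compartment lit at 400 lx. Male CF1 mice were acclimated at least 1 h under dim red light and dosed i.p. 30 min before testing. Recorded were latency to first entry and time spent in the light area. Values are mean ± SEM (N = 19-22), analysed by one-way ANOVA then SNK.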

[3] = test system: Mus musculus; assay: Anxiolytic activity against CF1 mouse assessed as increase in number of crossings at 15 mg/kg after 30 mins by hole-board assay; format: functional, organism-based; set-up: dose 15 mg/kg
Method in brief: (§1)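 Hole-board set 15 cm high and divided into 16 squares, with photocells counting head-dips. Male CF1 mice were dosed i.p. and placed centrally 30 min later under dim light. Over 5 min, head-dips, rearings and squares crossed were counted. Values are mean ± SEM (N = 15), analysed by one-way ANOVA then SNK.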

[4] = test system: Mus musculus; assay: Anxiolytic activity against CF1 mouse assessed as increase in time spent in light compartment at 7.5 mg/kg in presence of ritanserin for 5 mins; format: functional, organism-based; set-up: dose 7.5 mg/kg
Method in brief: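 Male CF1 mice received ritanserin 2 mg/kg i.p. (in 10% DMSO) 30 min before the test drug at 7.5 mg/kg i.p. The light/dark test followed 30 min later, scoring latency to first entry and time in the light compartment. Values are mean ± SEM (N = 8-10), analysed by one-way ANOVA/SNK.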

[5] = test system: Mus musculus; assay: Anxiolytic activity against CF1 mouse assessed as suppression of oxotremorine-treated tremors at 3 mg/kg; format: functional, organism-based; set-up: dose 3 mg/kg
Method in brief: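 Mice received treatment i.p. 30 min before oxotremorine 0.5 mg/kg in saline. Each mouse was then placed alone in a transparent cage immediately after injection and tremor was scored. Data given as median (interquartile range); Kruskal–Wallis then Mann–Whitney U against saline + oxotremorine.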

[6] = test system: Mus musculus; assay: Effect on long term memory of CF1 mouse assessed as reduction in latency during aquisition at 7.5 mg/kg by passive avoidance test; format: functional
Method in brief: (§2)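 Step-down inhibitory avoidance in male CF1 mice with i.p. dosing 30 min before training. Stepping down during training gave a 0.3 mA scrambled foot shock for 15 s. The latency to step down during training was recorded, with no exclusion criterion applied. N = 20 per group; values are median (interquartile range).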

[7] = test system: Mus musculus; assay: Anxiolytic activity against CF1 mouse assessed as increase in number of crossings at 7.5 mg/kg after 30 mins by hole-board assay; format: functional, organism-based; set-up: dose 7.5 mg/kg; method in brief: as §1
[8] = test system: Mus musculus; assay: Effect on long term memory of CF1 mouse assessed as reduction in latency during aquisition at 100 mg/kg by passive avoidance test; format: functional; method in brief: as §2
[9] = test system: Mus musculus; assay: Effect on short term memory of CF1 mouse assessed as reduction in latency during aquisition at 100 mg/kg by passive avoidance test; format: functional; method in brief: as §2
[10] = test system: Mus musculus; assay: Anxiolytic activity against CF1 mouse assessed as suppression of oxotremorine-treated tremors at 10 mg/kg; format: functional, organism-based; set-up: dose 10 mg/kg
Method in brief: (§3)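 Male CF1 mice were given the test drug i.p. in saline 30 min before oxotremorine 0.5 mg/kg. Each mouse was then placed alone in an acrylic cage for observation of tremor. Values are median (interquartile range), analysed by Kruskal–Wallis then Mann–Whitney U against saline + oxotremorine.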

[11] = test system: Mus musculus; assay: Anxiolytic activity against CF1 mouse assessed as suppression of oxotremorine-treated tremors at 30 mg/kg; format: functional, organism-based; set-up: dose 30 mg/kg; method in brief: as §3
[12] = test system: Mus musculus; assay: Anxiolytic activity against CF1 mouse assessed as suppression of oxotremorine-treated tremors at 7.5 mg/kg; format: functional, organism-based; set-up: dose 7.5 mg/kg; method in brief: as §3

**Q.** How did the Activity [1] turn out when `COC(=O)C1=CO[C@@H](O[C@H]2O[C@H](CO)[C@@H](O)[C@H](O)[C@H]2O)[C@@H]2C([C@@H]3NCCc4c3[nH]c3ccccc43)=CC[C@H]12` [PSYCHOLLATINE] was run?
**A.** inactive

**Q.** And the Activity [2]?
**A.** Active

**Q.** And the Activity [3]?
**A.** Active

**Q.** And the Activity [4]?
**A.** inactive

**Q.** And the Activity [5]?
**A.** Active

**Q.** What about the Activity [6] of the same molecule?
**A.** 13.4 s

**Q.** And the Activity [7]?
**A.** Active

**Q.** And the Activity [8]?
**A.** 5 s

**Q.** What about the Activity [9] of the same molecule?
**A.** 6.8 s

**Q.** And the Activity [10]?
**A.** Active

**Q.** And the Activity [11]?
**A.** Active

**Q.** And the Activity [12]?
**A.** Active
